# Experimental data reported in ChEMBL document CHEMBL4680371, “Design and Structure-Activity Relationship of a Potent Furin Inhibitor Derived from Influenza Hemagglutinin” (ACS Med Chem Lett, 2021).
# Where a SMILES comes first, the peptide text is derived from it.
# Target: Furin (Homo sapiens, UniProt P09958)
# Assay: Inhibition of recombinant soluble human furin using pyroGlu-Arg-Thr-Lys-Arg-methyl-coumaryl-7-amide as substrate measured after 1 hr
# Settings: not given
# How it was run: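 Soluble human recombinant furin was tested in a competitive kinetic assay. Ki is reported as the mean ± SD of at least two independent experiments.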
# Chain of Furin (P09958 whole entry): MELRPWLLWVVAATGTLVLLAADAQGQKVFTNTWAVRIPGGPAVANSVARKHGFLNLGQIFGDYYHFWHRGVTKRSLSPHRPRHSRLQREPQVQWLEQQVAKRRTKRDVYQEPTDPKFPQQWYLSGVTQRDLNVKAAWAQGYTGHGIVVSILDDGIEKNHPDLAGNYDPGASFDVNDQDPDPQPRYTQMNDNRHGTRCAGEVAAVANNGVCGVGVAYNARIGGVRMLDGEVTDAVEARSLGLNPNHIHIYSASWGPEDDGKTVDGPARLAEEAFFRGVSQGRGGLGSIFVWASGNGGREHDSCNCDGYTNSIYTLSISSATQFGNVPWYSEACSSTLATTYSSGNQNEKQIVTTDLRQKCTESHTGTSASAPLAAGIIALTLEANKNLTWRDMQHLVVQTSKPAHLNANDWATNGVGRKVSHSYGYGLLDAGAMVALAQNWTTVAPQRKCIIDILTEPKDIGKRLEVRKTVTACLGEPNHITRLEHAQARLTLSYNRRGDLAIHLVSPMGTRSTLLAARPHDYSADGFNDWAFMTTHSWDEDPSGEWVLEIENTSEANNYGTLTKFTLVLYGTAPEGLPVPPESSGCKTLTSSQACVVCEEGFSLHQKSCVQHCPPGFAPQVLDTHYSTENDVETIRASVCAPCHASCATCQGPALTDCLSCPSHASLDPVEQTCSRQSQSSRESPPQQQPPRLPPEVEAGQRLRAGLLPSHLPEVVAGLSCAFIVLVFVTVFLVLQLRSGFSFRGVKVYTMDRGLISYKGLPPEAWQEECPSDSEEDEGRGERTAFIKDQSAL
row,SMILES,Ki
1,CC(=O)N[C@@H](Cc1ccccc1)C(=O)N[C@@H](C)C(=O)N[C@@H](CCCNC(=N)N)C(=O)N[C@@H](CCCNC(=N)N)C(=O)N[C@@H](CCCNC(=N)N)C(=O)N[C@@H](CCCCN)C(=O)N[C@@H](CCCCN)C(=O)N[C@@H](CCCNC(=N)N)C(=O)N[C@H](C(N)=O)[C@@H](C)O,14 nM
2,CC(=O)N[C@@H](CCCNC(=N)N)C(=O)N[C@@H](Cc1ccccc1)C(=O)N[C@@H](CCCNC(=N)N)C(=O)N[C@@H](CCCNC(=N)N)C(=O)N[C@@H](CCCNC(=N)N)C(=O)N[C@@H](CCCCN)C(=O)N[C@@H](CCCCN)C(=O)N[C@@H](CCCNC(=N)N)C(=O)N[C@H](C(N)=O)[C@@H](C)O,23 nM
3,CC(=O)N[C@@H](CCCNC(=N)N)C(=O)N[C@@H](C)C(=O)N[C@@H](CCCNC(=N)N)C(=O)N[C@@H](CCCNC(=N)N)C(=O)N[C@@H](CCCNC(=N)N)C(=O)N[C@@H](CCCCN)C(=O)N[C@@H](CCCCN)C(=O)NN(CCCNC(=N)N)CC(=O)N[C@@H](Cc1ccccc1)C(N)=O,2500 nM
4,CC[C@H](C)[C@H](NC(=O)[C@H](CCCNC(=N)N)NC(=O)[C@H](C)NC(=O)[C@H](CCC(N)=O)NC(C)=O)C(=O)N[C@@H](CCCNC(=N)N)C(=O)N[C@@H](CCCCN)C(=O)N[C@@H](CCCCN)C(=O)N[C@@H](CCCNC(=N)N)C(=O)N[C@H](C(N)=O)[C@@H](C)O (Ac-QARIRKKRT-NH2),9 nM
5,CC(=O)N[C@@H](CCCNC(=N)N)C(=O)N[C@@H](C)C(=O)N[C@@H](CCCNC(=N)N)C(=O)NCC(=O)N[C@@H](CCCNC(=N)N)C(=O)N[C@@H](CCCCN)C(=O)N[C@@H](CCCCN)C(=O)N[C@@H](CCCNC(=N)N)C(=O)N[C@H](C(N)=O)[C@@H](C)O,36 nM
6,CCCC[C@H](NC(=O)[C@H](CCCNC(=N)N)NC(=O)[C@H](C)NC(=O)[C@H](CCCNC(=N)N)NC(C)=O)C(=O)N[C@@H](CCCNC(=N)N)C(=O)N[C@@H](CCCCN)C(=O)N[C@@H](CCCCN)C(=O)N[C@@H](CCCNC(=N)N)C(=O)N[C@H](C(N)=O)[C@@H](C)O,19 nM
7,CC(=O)N[C@@H](Cc1c[nH]cn1)C(=O)N[C@@H](C)C(=O)N[C@@H](CCCNC(=N)N)C(=O)N[C@@H](CCCNC(=N)N)C(=O)N[C@@H](CCCNC(=N)N)C(=O)N[C@@H](CCCCN)C(=O)N[C@@H](CCCCN)C(=O)N[C@@H](CCCNC(=N)N)C(=O)N[C@H](C(N)=O)[C@@H](C)O,12 nM
8,CC(=O)N[C@H](CO)C(=O)N[C@@H](C)C(=O)N[C@@H](CCCNC(=N)N)C(=O)N[C@@H](CCCNC(=N)N)C(=O)N[C@@H](CCCNC(=N)N)C(=O)N[C@@H](CCCCN)C(=O)N[C@@H](CCCCN)C(=O)N[C@@H](CCCNC(=N)N)C(=O)N[C@H](C(N)=O)[C@@H](C)O,11 nM
9,CC[C@H](NC(=O)[C@H](CCCNC(=N)N)NC(=O)[C@H](C)NC(=O)[C@H](CO)NC(C)=O)C(=O)N[C@@H](CCCNC(=N)N)C(=O)N[C@@H](CCCCN)C(=O)N[C@@H](CCCCN)C(=O)N[C@@H](CCCNC(=N)N)C(=O)N[C@H](C(N)=O)[C@@H](C)O,11 nM
10,CC[C@H](C)[C@H](NC(=O)[C@H](CCCNC(=N)N)NC(C)=O)C(=O)N[C@@H](CCCNC(=N)N)C(=O)N[C@@H](CCCNC(=N)N)C(=O)N[C@@H](CCCNC(=N)N)C(=O)N[C@@H](CCCCN)C(=O)N[C@@H](CCCCN)C(=O)N[C@@H](CCCNC(=N)N)C(=O)N[C@H](C(N)=O)[C@@H](C)O,20 nM
11,CC(=O)N[C@@H](CCCNC(=N)N)C(=O)N[C@@H](C)C(=O)N[C@@H](Cc1ccccc1)C(=O)N[C@@H](CCCNC(=N)N)C(=O)N[C@@H](CCCNC(=N)N)C(=O)N[C@@H](CCCCN)C(=O)N[C@@H](CCCCN)C(=O)N[C@@H](CCCNC(=N)N)C(=O)N[C@H](C(N)=O)[C@@H](C)O,29 nM
12,CC(=O)N[C@@H](CCCNC(=N)N)C(=O)N[C@@H](C)C(=O)N[C@@H](CCCNC(=N)N)C(=O)NC1(C(=O)N[C@@H](CCCNC(=N)N)C(=O)N[C@@H](CCCCN)C(=O)N[C@@H](CCCCN)C(=O)N[C@@H](CCCNC(=N)N)C(=O)N[C@H](C(N)=O)[C@@H](C)O)CCCC1,50 nM
13,CC(=O)N[C@@H](CCCNC(=N)N)C(=O)N[C@@H](C)C(=O)N[C@@H](CC(N)=O)C(=O)N[C@@H](CCCNC(=N)N)C(=O)N[C@@H](CCCNC(=N)N)C(=O)N[C@@H](CCCCN)C(=O)N[C@@H](CCCCN)C(=O)N[C@@H](CCCNC(=N)N)C(=O)N[C@H](C(N)=O)[C@@H](C)O,27 nM
14,CC[C@H](NC(=O)[C@H](CCCNC(=N)N)NC(=O)[C@H](C)NC(=O)[C@@H]1CCCN1C(C)=O)C(=O)N[C@@H](CCCNC(=N)N)C(=O)N[C@@H](CCCCN)C(=O)N[C@@H](CCCCN)C(=O)N[C@@H](CCCNC(=N)N)C(=O)N[C@H](C(N)=O)[C@@H](C)O,10 nM
15,CC(=O)N[C@@H](CC(N)=O)C(=O)N[C@@H](C)C(=O)N[C@@H](CCCNC(=N)N)C(=O)N[C@@H](CCCNC(=N)N)C(=O)N[C@@H](CCCNC(=N)N)C(=O)N[C@@H](CCCCN)C(=O)N[C@@H](CCCCN)C(=O)N[C@@H](CCCNC(=N)N)C(=O)N[C@H](C(N)=O)[C@@H](C)O,12 nM
16,CC(=O)N[C@@H](CCCNC(=N)N)C(=O)N[C@@H](CCC(N)=O)C(=O)N[C@@H](CCCNC(=N)N)C(=O)N[C@@H](CCCNC(=N)N)C(=O)N[C@@H](CCCNC(=N)N)C(=O)N[C@@H](CCCCN)C(=O)N[C@@H](CCCCN)C(=O)N[C@@H](CCCNC(=N)N)C(=O)N[C@H](C(N)=O)[C@@H](C)O,19 nM
17,CC(=O)N[C@@H](CCCNC(=N)N)C(=O)N[C@@H](Cc1ccc(O)cc1)C(=O)N[C@@H](CCCNC(=N)N)C(=O)N[C@@H](CCCNC(=N)N)C(=O)N[C@@H](CCCNC(=N)N)C(=O)N[C@@H](CCCCN)C(=O)N[C@@H](CCCCN)C(=O)N[C@@H](CCCNC(=N)N)C(=O)N[C@H](C(N)=O)[C@@H](C)O,24 nM
18,CC[C@H](C)[C@H](NC(C)=O)C(=O)N[C@@H](C)C(=O)N[C@@H](CCCNC(=N)N)C(=O)N[C@@H](CCCNC(=N)N)C(=O)N[C@@H](CCCNC(=N)N)C(=O)N[C@@H](CCCCN)C(=O)N[C@@H](CCCCN)C(=O)N[C@@H](CCCNC(=N)N)C(=O)N[C@H](C(N)=O)[C@@H](C)O,11 nM
19,CC[C@H](C)[C@H](NC(=O)[C@H](CCCNC(=N)N)NC(=O)[C@H](C)NC(=O)[C@@H](NC(C)=O)[C@@H](C)O)C(=O)N[C@@H](CCCNC(=N)N)C(=O)N[C@@H](CCCCN)C(=O)N[C@@H](CCCCN)C(=O)N[C@@H](CCCNC(=N)N)C(=O)N[C@H](C(N)=O)[C@@H](C)O (Ac-TARIRKKRT-NH2),11 nM
20,CC(=O)N[C@@H](CCCNC(=N)N)C(=O)N[C@@H](CC(=O)O)C(=O)N[C@@H](CCCNC(=N)N)C(=O)N[C@@H](CCCNC(=N)N)C(=O)N[C@@H](CCCNC(=N)N)C(=O)N[C@@H](CCCCN)C(=O)N[C@@H](CCCCN)C(=O)N[C@@H](CCCNC(=N)N)C(=O)N[C@H](C(N)=O)[C@@H](C)O,33 nM
21,CC(=O)N[C@@H](CCCNC(=N)N)C(=O)N[C@@H](C)C(=O)N[C@@H](CCCNC(=N)N)C(=O)N[C@@H](CC(C)C)C(=O)N[C@@H](CCCNC(=N)N)C(=O)N[C@@H](CCCCN)C(=O)N[C@@H](CCCCN)C(=O)N[C@@H](CCCNC(=N)N)C(=O)N[C@H](C(N)=O)[C@@H](C)O,11 nM
22,CC(=O)N[C@@H](CC(=O)O)C(=O)N[C@@H](C)C(=O)N[C@@H](CCCNC(=N)N)C(=O)N[C@@H](CCCNC(=N)N)C(=O)N[C@@H](CCCNC(=N)N)C(=O)N[C@@H](CCCCN)C(=O)N[C@@H](CCCCN)C(=O)N[C@@H](CCCNC(=N)N)C(=O)N[C@H](C(N)=O)[C@@H](C)O,20 nM
23,CC[C@H](C)[C@H](NC(=O)[C@H](CCCNC(=N)N)NC(=O)[C@H](C)NC(=O)[C@H](CO)NC(C)=O)C(=O)N[C@@H](CCCNC(=N)N)C(=O)N[C@@H](CCCCN)C(=O)N[C@@H](CCCCN)C(=O)N[C@@H](CCCNC(=N)N)C(=O)N[C@H](C(N)=O)[C@@H](C)O (Ac-SARIRKKRT-NH2),8 nM
24,CC(=O)N[C@@H](CCCNC(=N)N)C(=O)N[C@@H](C)C(=O)N[C@@H](CCCNC(=N)N)C(=O)N[C@H](C(=O)N[C@@H](CCCNC(=N)N)C(=O)N[C@@H](CCCCN)C(=O)N[C@@H](CCCCN)C(=O)N[C@@H](CCCNC(=N)N)C(=O)N[C@H](C(N)=O)[C@@H](C)O)[C@@H](C)O,8 nM
25,CC(=O)N[C@@H](CCCNC(=N)N)C(=O)N[C@@H](CCCCN)C(=O)N[C@@H](CCCNC(=N)N)C(=O)N[C@@H](CCCNC(=N)N)C(=O)N[C@@H](CCCNC(=N)N)C(=O)N[C@@H](CCCCN)C(=O)N[C@@H](CCCCN)C(=O)N[C@@H](CCCNC(=N)N)C(=O)N[C@H](C(N)=O)[C@@H](C)O,16 nM
26,CC(=O)N[C@@H](CCCNC(=N)N)C(=O)N[C@@H](C)C(=O)N[C@@H](CO)C(=O)N[C@@H](CCCNC(=N)N)C(=O)N[C@@H](CCCNC(=N)N)C(=O)N[C@@H](CCCCN)C(=O)N[C@@H](CCCCN)C(=O)N[C@@H](CCCNC(=N)N)C(=O)N[C@H](C(N)=O)[C@@H](C)O,29 nM
27,CC(=O)N[C@@H](CCCNC(=N)N)C(=O)N[C@H](C(=O)N[C@@H](CCCNC(=N)N)C(=O)N[C@@H](CCCNC(=N)N)C(=O)N[C@@H](CCCNC(=N)N)C(=O)N[C@@H](CCCCN)C(=O)N[C@@H](CCCCN)C(=O)N[C@@H](CCCNC(=N)N)C(=O)N[C@H](C(N)=O)[C@@H](C)O)C(C)C,16 nM

# System: not listed separately
# Assay: Half life in CD1 mouse plasma by LC-MS/MS analysis
# Format: ADME, cell-free
# Settings: CD1, mouse
# How it was run: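 Peptide incubated ex vivo in mouse plasma at 37 °C and sampled at several time points, using the ng/mL concentration range. Intact peptide quantified by high-resolution mass spectrometry and expressed as percentage remaining; t1/2 derived from the time course. Each time point run in triplicate; mean and mean ± SD reported.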
row,SMILES,half-life
1,CC(=O)N[C@@H](Cc1ccccc1)C(=O)N[C@@H](C)C(=O)N[C@@H](CCCNC(=N)N)C(=O)N[C@@H](CCCNC(=N)N)C(=O)N[C@@H](CCCNC(=N)N)C(=O)N[C@@H](CCCCN)C(=O)N[C@@H](CCCCN)C(=O)N[C@@H](CCCNC(=N)N)C(=O)N[C@H](C(N)=O)[C@@H](C)O,33.6 s
2,CC(=O)N[C@@H](CCCNC(=N)N)C(=O)N[C@@H](Cc1ccccc1)C(=O)N[C@@H](CCCNC(=N)N)C(=O)N[C@@H](CCCNC(=N)N)C(=O)N[C@@H](CCCNC(=N)N)C(=O)N[C@@H](CCCCN)C(=O)N[C@@H](CCCCN)C(=O)N[C@@H](CCCNC(=N)N)C(=O)N[C@H](C(N)=O)[C@@H](C)O,57.6 s
3,CC(=O)N[C@@H](CCCNC(=N)N)C(=O)N[C@@H](C)C(=O)N[C@@H](CCCNC(=N)N)C(=O)N[C@@H](CCCNC(=N)N)C(=O)N[C@@H](CCCNC(=N)N)C(=O)N[C@@H](CCCCN)C(=O)N[C@@H](CCCCN)C(=O)NN(CCCNC(=N)N)CC(=O)N[C@@H](Cc1ccccc1)C(N)=O,155 s
4,CC(=O)N[C@@H](CCCNC(=N)N)C(=O)N[C@@H](C)C(=O)N[C@@H](Cc1ccccc1)C(=O)N[C@@H](CCCNC(=N)N)C(=O)N[C@@H](CCCNC(=N)N)C(=O)N[C@@H](CCCCN)C(=O)N[C@@H](CCCCN)C(=O)N[C@@H](CCCNC(=N)N)C(=O)N[C@H](C(N)=O)[C@@H](C)O,12.6 s
